Experimental data published in ChEMBL document CHEMBL1121732, “Synthesis and pharmacological activity of thiohexital enantiomers” (J Med Chem, 1981).
“And” between values parts separate entries of the source, which are not always exact repeats. Equal entries are not always repeated.

Key:
[1] = Potency ratio of compound was measured after intravenous administration; format: functional
Summary of the method: (§1)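 Potency relative to the racemate, the standard, from Litchfield-Wilcoxon dose-response curves (≥4 doses, 10 male CF-1 mice each) for loss of righting reflex. Dosing ip or iv (caudal vein) at 20 mL/kg in saline after dissolving in 0.1 M NaOH.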

[2] = (§2) The median anesthetic dose evaluated after intraperitoneal administration in barbiturates.; format: functional; details: ip
Summary of the method: (§3)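 Male CF-1 mice (29.5 ± 2.5 g). Drug dissolved in 0.1 M aqueous NaOH (monosodium salt), diluted with saline, dosed at 20 mL/kg ip or iv via caudal vein; weights as free acid. Anesthesia = loss of righting reflex (no recovery from back within 1 min). AD50 with 95% confidence limits by Litchfield-Wilcoxon; ≥4 doses giving 10-90% response, 10 mice per dose.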

Mus musculus [3] = assay: as §2; format: functional; summary of the method: as §3
[4] = Potency ratio of compound to that of racemate was measured after intraperitoneal administration; format: functional; summary of the method: as §1
[5] = Ratio of LD50 to AD50 after intraperitoneal administration; format: ADME; details: ip; read-out: Therapeutic index
Summary of the method: (§4)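 Therapeutic index, LD50/AD50. Both values from Litchfield-Wilcoxon curves in male CF-1 mice, 10 per dose, ≥4 doses. […] Dosing ip or iv (caudal vein), 20 mL/kg saline vehicle after 0.1 M NaOH.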

Mus musculus [6] = assay: The median anesthetic dose evaluated after intravenous administration in barbiturates.; format: functional; summary of the method: as §3
Mus musculus [7] = assay: Evaluation for duration of recovery tremors after administration of dose; format: functional
Summary of the method: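 Groups of 40 male CF-1 mice, each given its compound's AD50 dose ip. Recovery tremors recorded for incidence, duration in minutes and graded severity.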

[8] = (§5) Evaluation after intravenous injection at faster rate (0.5 s); format: ADME, organism-based; details: mouse, in vivo
[9] = Potency ratio of slower rate (LD50) to that of faster rate (LD50); format: functional
Summary of the method: (§6)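 Racemate given iv via caudal vein at 20 mL/kg, either fast (about 0.5 s) or slower (about 3.0 s) injection. […] Slow-rate value compared with fast-rate value.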

[10] = Ratio of LD50 to AD50 after intravenous administration; format: ADME; summary of the method: as §4
Mus musculus [11] = assay: Evaluation for the duration of action of intraperitoneal administration of dose; format: functional
[12] = The median lethal dose evaluated after intravenous administration in barbiturates.; format: ADME
Summary of the method: (§7)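 Male CF-1 mice (29.5 ± 2.5 g). Drug dissolved in 0.1 M aqueous NaOH, diluted with saline, 20 mL/kg ip or iv (caudal vein); doses as free acid. Lethality scored over 24 h. LD50 with 95% confidence limits by Litchfield-Wilcoxon from ≥4 doses giving 10-90% response, 10 mice per dose.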

[13] = Potency ratio of slower rate (AD50) to that of faster rate (AD50); format: functional; summary of the method: as §6
Mus musculus [14] = assay: Evaluation for the onset of action of intraperitoneal administration of dose; format: functional
Mus musculus [15] = assay: as §5; format: functional; summary of the method: as §3
[16] = The median lethal dose evaluated after intraperitoneal administration in barbiturates.; format: ADME; details: ip; summary of the method: as §7
[17] = Potency ratio of compound to that of racemate was measured after intravenous administration; More potent; format: functional; summary of the method: as §1
[18] = Potency ratio of compound was measured after intraperitoneal administration; More potent; format: functional; summary of the method: as §1

Compound	Potency ratio [1]	LD50 [2]	AD50 (Mus musculus [3])	Potency ratio [4]	selectivity ratio [5]	AD50 (Mus musculus [6])	Duration (Mus musculus [7])	LD50 [8]	Potency ratio [9]	Therapeutic index [10]	selectivity ratio ([10]; read-out: Therapeutic index)	Duration (Mus musculus [11])	LD50 [12]	Potency ratio [13]	Onset of action (Mus musculus [14])	AD50 (Mus musculus [15])	LD50 [16]	Potency ratio [17]	Potency ratio [18]
C=CCC1([C@H](C)C#CCC)C(=O)NC(=S)NC1=O	1.22	66.1 mg/kg	27.3 mg/kg	1.06 and 1.04	2.4	24.1 mg/kg	6.2 min												
C=CCC1(C(C)C#CCC)C(=O)NC(=S)NC1=O (racemic) [RAC THIOHEXITAL]			25.8 mg/kg		2.5	19.8 mg/kg	5.8 min	31.5 mg/kg	1.7	3.4	2.7	12.36 min	53.5 mg/kg	2.15	3.69 min	9.2 mg/kg			
C=CCC1([C@@H](C)C#CCC)C(=O)NC(=S)NC1=O			18.8 mg/kg	1.06	3.2	12.3 mg/kg	5.4 min					12.15 min			3.49 min		59.8 mg/kg	1.61	1.37
